Experimental data as given in ChEMBL document CHEMBL4261655, “Matrix metalloproteinase-12 inhibitors: synthesis, structure-activity relationships and intestinal absorption of novel sugar-based biphenylsulfonamide carboxylates” (Bioorg Med Chem, 2018).

Tests used:
[1] = Solubility in water; assay type: physicochemical
[2] = target: Macrophage metalloelastase (Homo sapiens, UniProt P39900); assay: Inhibition of recombinant human MMP12 using Mca-Lys-Pro-Leu-Gly-Leu-Dap(Dnp)-Ala-Arg-NH2 as substrate preincubated for 3 hrs followed by substrate addition and measured every 10 secs for 15 mins by fluorescence assay
Macrophage metalloelastase, sequence (P39900 whole entry): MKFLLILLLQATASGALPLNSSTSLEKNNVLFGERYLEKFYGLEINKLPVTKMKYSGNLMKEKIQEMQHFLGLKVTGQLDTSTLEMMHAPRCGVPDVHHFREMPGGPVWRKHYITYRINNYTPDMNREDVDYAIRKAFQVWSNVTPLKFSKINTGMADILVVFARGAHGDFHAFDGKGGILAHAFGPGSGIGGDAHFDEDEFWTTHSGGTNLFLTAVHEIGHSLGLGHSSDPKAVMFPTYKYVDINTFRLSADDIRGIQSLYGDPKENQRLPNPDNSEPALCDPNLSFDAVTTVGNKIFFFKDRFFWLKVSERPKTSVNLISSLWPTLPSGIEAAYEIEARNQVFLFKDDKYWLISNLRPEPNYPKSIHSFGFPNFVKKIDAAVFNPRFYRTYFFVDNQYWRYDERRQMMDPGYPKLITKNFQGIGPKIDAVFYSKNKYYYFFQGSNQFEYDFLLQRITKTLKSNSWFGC
Outline: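 Inhibitor at seven concentrations, 3 h at 25 °C; 2 µM final substrate. Fluorescence read at ex 325/em 400 nm. Done in triplicate. IC50 fitted as vi/v0 = 1/(1+[I]/IC50).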

[3] = target: Matrix metalloproteinase-9 (Homo sapiens, UniProt P14780); assay: Inhibition of recombinant human MMP9 using Mca-Lys-Pro-Leu-Gly-Leu-Dap(Dnp)-Ala-Arg-NH2 as substrate preincubated for 3 hrs followed by substrate addition and measured every 10 secs for 15 mins by fluorescence assay
Matrix metalloproteinase-9, sequence (P14780 whole entry): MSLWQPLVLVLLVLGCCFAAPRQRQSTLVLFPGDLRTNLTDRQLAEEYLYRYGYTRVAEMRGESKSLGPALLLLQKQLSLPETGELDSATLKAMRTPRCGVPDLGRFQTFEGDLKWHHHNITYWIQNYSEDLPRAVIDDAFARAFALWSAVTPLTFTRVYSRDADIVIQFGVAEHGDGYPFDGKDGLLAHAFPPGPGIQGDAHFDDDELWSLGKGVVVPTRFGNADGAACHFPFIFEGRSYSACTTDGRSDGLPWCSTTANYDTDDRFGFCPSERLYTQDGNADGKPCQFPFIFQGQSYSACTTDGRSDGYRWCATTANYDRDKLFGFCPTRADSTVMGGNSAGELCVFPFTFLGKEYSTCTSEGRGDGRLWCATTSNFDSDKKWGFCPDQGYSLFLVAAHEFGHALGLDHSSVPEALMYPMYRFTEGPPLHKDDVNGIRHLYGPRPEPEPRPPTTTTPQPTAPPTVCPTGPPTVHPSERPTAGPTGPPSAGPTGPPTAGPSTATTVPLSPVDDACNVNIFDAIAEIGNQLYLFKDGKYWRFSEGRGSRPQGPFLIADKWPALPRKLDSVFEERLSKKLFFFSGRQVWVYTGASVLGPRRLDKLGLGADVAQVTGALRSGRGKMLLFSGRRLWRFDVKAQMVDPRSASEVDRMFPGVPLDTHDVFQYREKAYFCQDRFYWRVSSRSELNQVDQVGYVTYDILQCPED
Outline: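 Pro-enzyme activated just before use with 1 mM APMA for 1 h at 37 °C; 1.3 nM final enzyme. Inhibitor at seven concentrations, 3 h at 25 °C; 2 µM final substrate. Fluorescence read at ex 325/em 400 nm. Done in triplicate. IC50 fitted as vi/v0 = 1/(1+[I]/IC50).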

| Structure (SMILES) | solubility [1] [mM] | IC50 [2] [nM] | IC50 [3] [nM] |
| --- | --- | --- | --- |
| CC(C)[C@H](C(=O)O)N([C@@H]1O[C@H](CO)[C@@H](O)[C@H](O)[C@H]1O)S(=O)(=O)c1ccc(-c2ccccc2)cc1 |  | 1300 | > 50000 |
| CO[C@@H]1O[C@H](CN([C@@H](C(=O)O)C(C)C)S(=O)(=O)c2ccc(-c3ccccc3)cc2)[C@@H](OC(C)=O)[C@H](OC(C)=O)[C@H]1NC(C)=O |  | 83 | 1240 |
| CO[C@@H]1O[C@H](CN([C@@H](C(=O)O)C(C)C)S(=O)(=O)c2ccc(-c3ccccc3)cc2)[C@@H](OC(C)=O)[C@H](OC(C)=O)[C@H]1OC(C)=O |  | 84 | 2600 |
| CO[C@@H]1O[C@H](CN([C@@H](C(=O)O)C(C)C)S(=O)(=O)c2ccc(-c3ccccc3)cc2)[C@@H](O)[C@H](O)[C@H]1O |  | 51 | 2200 |
| CO[C@@H]1O[C@H](CN([C@@H](C(=O)O)C(C)C)S(=O)(=O)c2ccc(-c3ccccc3)cc2)C(O)[C@H](O)C1NC(C)=O (single isomer, unassigned) |  | 41 | 890 |
| CO[C@@H]1O[C@H](CNC(=S)NCCN([C@@H](C(=O)O)C(C)C)S(=O)(=O)c2ccc(-c3ccccc3)cc2)[C@@H](O)[C@H](O)[C@H]1O |  | 65 | 520 |
| CC(C)[C@H](C(=O)O)N(CCNC(=S)N[C@@H]1O[C@H](CO)[C@@H](O)[C@H](O)[C@H]1O)S(=O)(=O)c1ccc(-c2ccccc2)cc1 |  | 98 | 1120 |
| CC(=O)N[C@@H]1[C@@H](OC(C)=O)[C@H](OC(C)=O)[C@@H](COC(C)=O)O[C@H]1N([C@@H](C(=O)O)C(C)C)S(=O)(=O)c1ccc(-c2ccccc2)cc1 |  | 40000 |  |
| CC(=O)OC[C@H]1O[C@@H](N([C@@H](C(=O)O)C(C)C)S(=O)(=O)c2ccc(-c3ccccc3)cc2)[C@H](OC(C)=O)[C@@H](OC(C)=O)[C@@H]1OC(C)=O |  | 9600 |  |
| CC(=O)N[C@@H]1[C@@H](O)[C@H](O)[C@@H](CO)O[C@H]1N([C@@H](C(=O)O)C(C)C)S(=O)(=O)c1ccc(-c2ccccc2)cc1 |  | 9200 |  |

The next lines start with the values.

| solubility [1] [mM] | IC50 [2] [nM] | IC50 [3] [nM] | Structure (SMILES) |
| --- | --- | --- | --- |
| > 5 | 40 | 5400 | CC(=O)N[C@@H]1[C@@H](O)[C@H](O)[C@@H](CO)O[C@H]1NC(=S)NCCN([C@@H](C(=O)O)C(C)C)S(=O)(=O)c1ccc(-c2ccccc2)cc1 |
|  | 18 | 1200 | CC(=O)N[C@@H]1[C@@H](OC(C)=O)[C@H](OC(C)=O)[C@@H](COC(C)=O)O[C@H]1NC(=S)NCCN([C@@H](C(=O)O)C(C)C)S(=O)(=O)c1ccc(-c2ccccc2)cc1 |
|  | 19 | 880 | CC(=O)OC[C@H]1O[C@@H](NC(=S)NCCN([C@@H](C(=O)O)C(C)C)S(=O)(=O)c2ccc(-c3ccccc3)cc2)[C@H](OC(C)=O)[C@@H](OC(C)=O)[C@@H]1OC(C)=O |
|  | 20 | 32 | CO[C@@H]1O[C@H](CNC(=S)NCCN([C@@H](C(=O)O)C(C)C)S(=O)(=O)c2ccc(-c3ccccc3)cc2)[C@@H](OC(C)=O)[C@H](OC(C)=O)[C@H]1OC(C)=O |
